Laboratory results as given in ChEMBL document CHEMBL1132920, “Syntheses of (R)- and (S)-2- and 6-fluoronorepinephrine and (R)- and (S)-2- and 6-fluoroepinephrine: effect of stereochemistry on fluorine-induced adrenergic selectivities” (J Med Chem, 2000).

Experiments:
[1] = target: Adrenergic receptor alpha-1 (Rattus norvegicus) (UniProt P15823+P23944+P43140); assay: Binding of [3H]prazosin to alpha-1 adrenergic receptor of rat cerebral cortical membranes at 100 uM; type: cell membranes; conditions: Membrane
[2] = target: T1, Adrenergic receptor alpha-2 (Rattus norvegicus, UniProt P22086+P19328+P22909); assay: Binding of [3H]clonidine to alpha-2-adrenergic receptor of rat cerebral cortical membranes; type: cell membranes, Membrane
T1 sequence (P22086 whole entry): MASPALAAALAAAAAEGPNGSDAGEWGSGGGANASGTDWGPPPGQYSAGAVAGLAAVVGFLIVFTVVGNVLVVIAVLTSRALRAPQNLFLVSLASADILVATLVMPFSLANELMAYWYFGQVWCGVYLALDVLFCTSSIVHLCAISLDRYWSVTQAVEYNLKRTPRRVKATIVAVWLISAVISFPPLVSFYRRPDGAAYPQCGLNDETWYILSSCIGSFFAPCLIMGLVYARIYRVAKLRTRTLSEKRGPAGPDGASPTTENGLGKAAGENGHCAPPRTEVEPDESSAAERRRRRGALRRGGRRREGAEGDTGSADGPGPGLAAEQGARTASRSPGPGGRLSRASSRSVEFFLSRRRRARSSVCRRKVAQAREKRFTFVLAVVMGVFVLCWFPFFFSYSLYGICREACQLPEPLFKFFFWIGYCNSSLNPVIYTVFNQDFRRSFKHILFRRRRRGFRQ
T1 sequence (P19328 whole entry): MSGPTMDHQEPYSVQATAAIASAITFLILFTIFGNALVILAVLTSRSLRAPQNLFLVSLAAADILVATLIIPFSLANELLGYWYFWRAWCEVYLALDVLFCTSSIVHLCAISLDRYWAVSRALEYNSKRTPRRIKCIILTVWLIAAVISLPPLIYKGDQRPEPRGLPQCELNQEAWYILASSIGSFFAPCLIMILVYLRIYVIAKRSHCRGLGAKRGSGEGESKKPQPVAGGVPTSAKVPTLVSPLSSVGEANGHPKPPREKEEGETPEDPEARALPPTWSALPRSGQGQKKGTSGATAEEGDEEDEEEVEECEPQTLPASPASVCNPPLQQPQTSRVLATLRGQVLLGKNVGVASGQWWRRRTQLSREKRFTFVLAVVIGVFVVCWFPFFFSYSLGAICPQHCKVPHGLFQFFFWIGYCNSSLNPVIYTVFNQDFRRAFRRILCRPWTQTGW
T1 sequence (P22909 whole entry): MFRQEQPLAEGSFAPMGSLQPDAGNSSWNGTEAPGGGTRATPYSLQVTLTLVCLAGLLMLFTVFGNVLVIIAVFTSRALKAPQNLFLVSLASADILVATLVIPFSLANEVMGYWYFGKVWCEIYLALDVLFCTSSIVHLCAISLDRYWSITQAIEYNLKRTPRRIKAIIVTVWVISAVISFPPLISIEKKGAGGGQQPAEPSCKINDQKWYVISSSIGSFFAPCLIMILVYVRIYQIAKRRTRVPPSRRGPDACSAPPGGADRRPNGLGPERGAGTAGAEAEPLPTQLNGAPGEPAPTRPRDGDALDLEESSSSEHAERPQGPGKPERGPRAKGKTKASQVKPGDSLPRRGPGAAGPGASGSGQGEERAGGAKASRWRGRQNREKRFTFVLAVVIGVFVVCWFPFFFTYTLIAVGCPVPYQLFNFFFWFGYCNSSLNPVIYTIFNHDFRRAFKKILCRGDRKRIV

[3] = target: T2, Adrenergic receptor alpha-1 (Rattus norvegicus, UniProt P15823+P23944+P43140); assay: Binding of [3H]prazosin to alpha-1 adrenergic receptor of rat cerebral cortical membranes; type: cell membranes, Membrane
T2 sequence (P15823 whole entry): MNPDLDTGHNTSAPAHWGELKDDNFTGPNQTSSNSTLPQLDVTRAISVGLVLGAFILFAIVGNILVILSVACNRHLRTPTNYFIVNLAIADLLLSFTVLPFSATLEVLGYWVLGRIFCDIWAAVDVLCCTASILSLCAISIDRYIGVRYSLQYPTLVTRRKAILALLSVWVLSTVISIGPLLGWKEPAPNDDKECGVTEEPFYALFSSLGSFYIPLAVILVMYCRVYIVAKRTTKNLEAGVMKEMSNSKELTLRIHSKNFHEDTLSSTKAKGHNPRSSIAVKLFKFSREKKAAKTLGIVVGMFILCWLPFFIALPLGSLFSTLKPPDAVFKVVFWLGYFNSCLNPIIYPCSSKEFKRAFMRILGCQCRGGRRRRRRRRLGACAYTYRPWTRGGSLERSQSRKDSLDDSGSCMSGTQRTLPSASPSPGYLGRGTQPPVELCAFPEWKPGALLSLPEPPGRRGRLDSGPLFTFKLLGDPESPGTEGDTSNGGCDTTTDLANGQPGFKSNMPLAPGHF
T2 sequence (P23944 whole entry): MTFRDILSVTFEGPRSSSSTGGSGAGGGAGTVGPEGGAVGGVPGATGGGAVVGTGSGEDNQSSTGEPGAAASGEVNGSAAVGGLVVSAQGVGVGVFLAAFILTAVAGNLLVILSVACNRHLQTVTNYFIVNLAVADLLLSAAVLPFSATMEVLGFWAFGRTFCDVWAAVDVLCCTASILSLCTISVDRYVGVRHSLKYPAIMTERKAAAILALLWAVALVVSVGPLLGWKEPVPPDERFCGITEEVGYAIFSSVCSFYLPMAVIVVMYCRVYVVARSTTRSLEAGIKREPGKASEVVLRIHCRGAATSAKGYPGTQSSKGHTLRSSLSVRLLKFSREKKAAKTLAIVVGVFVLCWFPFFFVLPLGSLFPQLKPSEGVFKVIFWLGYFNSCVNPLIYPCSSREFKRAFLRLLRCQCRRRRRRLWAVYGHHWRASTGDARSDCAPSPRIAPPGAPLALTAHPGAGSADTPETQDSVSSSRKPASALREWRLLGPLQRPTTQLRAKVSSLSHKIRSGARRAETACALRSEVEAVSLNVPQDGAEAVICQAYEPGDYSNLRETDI
T2 sequence (P43140 whole entry): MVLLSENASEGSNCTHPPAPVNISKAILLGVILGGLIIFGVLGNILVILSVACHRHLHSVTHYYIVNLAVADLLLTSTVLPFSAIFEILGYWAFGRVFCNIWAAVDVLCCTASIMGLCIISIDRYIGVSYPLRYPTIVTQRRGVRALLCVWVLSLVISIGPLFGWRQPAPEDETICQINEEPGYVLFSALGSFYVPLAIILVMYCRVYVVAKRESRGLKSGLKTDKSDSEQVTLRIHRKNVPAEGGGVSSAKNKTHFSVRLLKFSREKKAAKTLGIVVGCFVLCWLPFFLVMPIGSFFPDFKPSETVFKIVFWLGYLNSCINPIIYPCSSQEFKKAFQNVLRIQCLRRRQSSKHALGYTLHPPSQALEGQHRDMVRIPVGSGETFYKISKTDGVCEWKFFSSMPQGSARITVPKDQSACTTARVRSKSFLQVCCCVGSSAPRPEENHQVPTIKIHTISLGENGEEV
Method in brief: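 Affinity at alpha-1 adrenergic receptors measured as inhibition of specific [3H]prazosin binding to rat cerebral cortical membranes.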

[4] = target: Beta-1 adrenergic receptor (Rattus norvegicus, UniProt P18090); assay: Binding of [3H]dihydroalprenolol to beta-1 adrenergic receptor of rat cerebral cortical membranes; type: cell membranes, Membrane
Method in brief: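 Competition assay measuring displacement of specific [3H]dihydroalprenolol binding from rat cerebral cortical membranes to give beta-1 adrenergic receptor affinity.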

Sequence of Beta-1 adrenergic receptor (P18090 whole entry): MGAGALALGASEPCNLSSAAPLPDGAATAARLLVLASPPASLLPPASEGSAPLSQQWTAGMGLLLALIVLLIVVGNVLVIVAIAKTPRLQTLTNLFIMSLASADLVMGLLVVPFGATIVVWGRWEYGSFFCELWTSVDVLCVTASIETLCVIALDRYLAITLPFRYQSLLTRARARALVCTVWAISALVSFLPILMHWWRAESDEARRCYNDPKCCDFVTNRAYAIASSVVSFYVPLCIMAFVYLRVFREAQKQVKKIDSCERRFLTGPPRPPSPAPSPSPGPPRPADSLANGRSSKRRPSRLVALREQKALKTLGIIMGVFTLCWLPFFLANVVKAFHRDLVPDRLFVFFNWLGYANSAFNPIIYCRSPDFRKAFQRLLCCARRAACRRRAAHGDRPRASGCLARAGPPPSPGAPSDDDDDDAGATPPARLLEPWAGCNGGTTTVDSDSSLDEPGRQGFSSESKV

`NCC(O)c1cc(O)c(O)cc1F` (racemic) was tested, and the inhibition [1] was 20%.

With `NC[C@@H](O)c1ccc(O)c(O)c1F` the inhibition [1] was 12% and the Ki [2] was 0.32 µM.

For `NC[C@@H](O)c1cc(O)c(O)cc1F`, the Ki [3] was ~ 12 uM.

`CNC[C@@H](O)c1cc(O)c(O)cc1F` showed a Ki [2] of 0.078 µM and a Ki [4] of ~400 µM.

`NCCc1ccc(O)c(O)c1F` was tested, and the Ki [3] was 16 µM, the Ki [2] was 0.12 µM and the Ki [4] was 19 µM.

`NCCc1ccc(O)c(O)c1` [DOPAMINE] was tested, and the Ki [3] was 14 µM and the Ki [2] was 0.058 µM.

With `CNC[C@H](O)c1ccc(O)c(O)c1F` the Ki [2] was 0.067 µM.

For `CNC[C@@H](O)c1ccc(O)c(O)c1F`, the Ki [3] was ~ 40 uM and the Ki [2] was 0.053 µM.

In the case of `CNCC(O)c1cc(O)c(O)cc1F` (racemic), the Ki [2] is reported as 0.014 µM and the Ki [4] is reported as ~140 µM.

Molecule `NCC(O)c1ccc(O)c(O)c1` (single isomer, unassigned) has an inhibition [1] of 18%.

`CNCC(O)c1ccc(O)c(O)c1F` (racemic) showed a Ki [2] of 0.06 µM.

Work on `CNC[C@H](O)c1ccc(O)c(O)c1` (racemic) [EPINEPHRINE] yielded a Ki [4] of 2.1 µM.

`NC[C@H](O)c1cc(O)c(O)cc1F` gave a Ki [3] of 3.7 µM.

`CNC[C@@H](O)c1ccc(O)c(O)c1` [L-ADRENALINE] was tested, and the Ki [4] was 13 µM.

For `NC[C@H](O)c1ccc(O)c(O)c1F`, the Ki [3] was ~ 25 uM and the Ki [2] was 0.55 µM.

With `NCC(O)c1ccc(O)c(O)c1F` (racemic) the Ki [3] was ~ 50 uM and the Ki [2] was 0.6 µM.

Molecule `NCCc1cc(O)c(O)cc1F` has a Ki [3] of 6 µM, a Ki [2] of 0.04 µM and a Ki [4] of 41 µM.

In the case of `CNC[C@H](O)c1cc(O)c(O)cc1F`, the Ki [2] is reported as 0.013 µM and the Ki [4] is reported as ~100 µM.
